The values that follow come from ChEMBL document CHEMBL3585241, “Synthesis and biological evaluation of thiabendazole derivatives as anti-angiogenesis and vascular disrupting agents” (Bioorg Med Chem, 2015).

SMILES strings stand for the structures. The source made the active and inactive calls. The calls are words filed in the database; no cut-off is given here.

Test [1] relates to HUVEC. Kind of test: Cytotoxicity against HUVEC assessed as inhibition of cell proliferation rate at 10 uM after 72 hrs by MTT assay relative to control. The format is functional. Conditions: Homo sapiens. (In general: Tetrazolium dyes change colour on reduction, which living cells bring about.)
Test [2] deals with HUVEC. Kind of test: Cytotoxicity against HUVEC assessed as inhibition of cell proliferation rate at 100 uM after 72 hrs by MTT assay relative to control. It is filed as functional. The conditions noted are these: Homo sapiens.
Test [3] addresses T1, Tubulin (Bos taurus) (UniProt Q6B856+Q862F3). Kind of test: Inhibition of bovine brain tubulin polymerization at 5 uM by spectrophotometric analysis. Conditions: TDE = time-dependent effect. The method in brief:
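MAP-rich bovine brain tubulin (2 mg/mL) in 80 mM PIPES pH 6.9, 2 mM MgCl2, 0.5 mM EGTA, 5% glycerol, with DMSO or compound at 5 µM. Polymerization started with 1 mM GTP at 37 °C. Absorbance at 340 nm followed over 17 min (5 s intervals to 3 min, 10 s to 5 min, 30 s to 10 min, 60 s to 17 min).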

The subject of test [4] is A549. Kind of test: Inhibition of alpha-tubulin formation in human A549 cells at 50 nM after 24 hrs by TRITC/Hoechst 33258 staining-based immunofluorescence microscopic analysis. The format is cell-based.
Test [5] concerns the target T1, Tubulin (Bos taurus). The test can be described thus: Inhibition of bovine brain tubulin polymerization at 10 uM measured every 5 secs for 0 to 3 mins , 10 secs for 3 to 5 mins, 30 secs for 5 to 10 mins, 60 secs for 10 to 17 mins by spectrophotometric analysis.
The test system of the next test is HepG2. Kind of test: Cytotoxicity against human HepG2 cells assessed as inhibition of cell proliferation rate after 72 hrs by MTT assay. The format is functional, cell-based. Conditions: HepG2, 72 h. The method in brief:
(§1)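 Cells seeded at 3.5 × 10^4 cells/mL and cultured 24 h (37 °C, 5% CO2), then exposed to compounds for 72 h. DMSO at 0.5% final served as the vehicle control. IC50 taken from triplicate experiments, reported as mean.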

The test system of test [6] is HUVEC. Kind of test: Induction of vascular disruption in HUVEC after 16 hrs by inverted microscopic analysis. It is filed as functional, cell-based. The conditions noted are these: Homo sapiens.
The test system of another test is HCT-116. The test can be described thus: Cytotoxicity against human HCT116 cells assessed as inhibition of cell proliferation rate after 72 hrs by MTT assay. It is filed as functional, cell-based. Conditions: HCT-116, 72 h. In a few lines:
as §1

The test system of test [7] is A549. The test can be described thus: Inhibition of alpha-tubulin formation in human A549 cells at 250 uM after 24 hrs by TRITC/Hoechst 33258 staining-based immunofluorescence microscopic analysis. It is filed as cell-based.
Test [8] has as its system A549. The test can be described thus: Cytotoxicity against human A549 cells assessed as inhibition of cell proliferation rate after 72 hrs by MTT assay. The conditions noted are these: A549, 72 h. It is filed as functional, cell-based. In a few lines:
as §1

Test [9] deals with HUVEC. Kind of test: Cytotoxicity against HUVEC assessed as inhibition of cell proliferation rate after 72 hrs by MTT assay. The format is functional, cell-based. Conditions: Homo sapiens. The method in brief:
as §1

Test [10] has as its system HUVEC. The test can be described thus: Antiangiogenic activity in HUVEC assessed as inhibition of tubular structure formation at 0.033 to 0.33 uM after 8 hrs by microscopic analysis. The format is functional, cell-based. The conditions noted are these: Homo sapiens.
The test system of the next test is Thoracic aorta. The test can be described thus: Antiangiogenic activity in Sprague-Dawley rat thoracic aorta ring assessed as inhibition of microvessel outgrowth at 0.33 uM measured on day 6 by inverse microscopic analysis. The format is functional, tissue-based. In a few lines:
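Aortas from 6-week Sprague Dawley rats taken under ether anesthesia, rinsed in serum-free M199 and cut into 1-mm rings. Rings embedded in Matrigel and held 1 h at 37 °C. Serum-free M199, with or without 20% FBS, then added with test agents at various concentrations. Sprouting imaged by inverted microscope on day 6.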

The target of test [11] is T1, Tubulin (Bos taurus). The test can be described thus: Inhibition of bovine brain tubulin polymerization at 3 uM measured every 5 secs for 0 to 3 mins , 10 secs for 3 to 5 mins, 30 secs for 5 to 10 mins, 60 secs for 10 to 17 mins by spectrophotometric analysis.

For orientation: inhibition means the change of the read-out against control, counted positive when it falls. As to `Cc1cc2nc(-c3cscn3)[nH]c2cc1C`, the inhibition at 10 µM in the test with HUVEC [1] came to 0%. In addition, the inhibition at 100 µM in the test with HUVEC [2] is 0%.

`O=C(c1ccccc1)c1ccc2[nH]c(-c3cscn3)nc2c1`: the inhibition entry at Tubulin (Bos taurus) [3] is “tde”.

For the compound `CC[C@]1(O)C[C@@H]2CN(CCc3c([nH]c4ccccc34)[C@@](C(=O)OC)(c3cc4c(cc3OC)N(C)[C@H]3[C@@](O)(C(=O)OC)[C@H](OC(C)=O)[C@]5(CC)C=CCN6CC[C@]43[C@@H]65)C2)C1`, in the test on A549 [4], the inhibition result was “Active”.

Turning to `CC(=O)O[C@H]1C(=O)[C@@]2(C)[C@H]([C@H](OC(=O)c3ccccc3)[C@]3(O)C[C@H](OC(=O)[C@H](O)[C@@H](NC(=O)c4ccccc4)c4ccccc4)C(C)=C1C3(C)C)[C@]1(OC(C)=O)CO[C@@H]1C[C@@H]2O`, the inhibition result on Tubulin (Bos taurus) [5] is “inactive”.

As a reminder, the IC50 is the point on the concentration scale where inhibition reaches its midpoint. Regarding `c1ccc2[nH]cnc2c1` [BENZIMIDAZOLE], the inhibition at 10 µM in the test on HUVEC [1] worked out at 0%. Moreover, the inhibition at 100 µM with HUVEC [2] came to 11%. For the same compound, the IC50 was over 100 µM in the test with HepG2; over 250 µM in the test on HUVEC [6]; over 100 µM in the test on HCT-116; over 100 µM in the test with A549 [8]; over 100 µM in the test on HUVEC [9]. The inhibition result in the test with A549 [7] is “Active”.

In the case of `c1ccc2cc3[nH]c(-c4cscn4)nc3cc2c1`, in the test with HUVEC [1], the inhibition at 10 µM was 2%. Further, the inhibition at 100 µM in the test on HUVEC [2] was 59%.

With `O=C(Nc1scnc1-c1nc2ccccc2[nH]1)NC1CC1`, the inhibition entry on Tubulin (Bos taurus) [3] was “tde”.

Take `CCN(CC)CCNC(=O)c1c(C)[nH]c(/C=C2\C(=O)Nc3ccc(F)cc32)c1C`: the inhibition result in the test with HUVEC [10] and in the test with Thoracic aorta was “Active” each time.

Consider `COC(=O)Nc1nc2cc(C(=O)c3cccs3)ccc2[nH]1`, for which the inhibition result at Tubulin (Bos taurus) [11] is “Active”.

For the compound `Cc1ccc2nc(-c3ccccn3)[nH]c2c1`, the inhibition at 10 µM in the test on HUVEC [1] came out at 7%. The inhibition at 100 µM with HUVEC [2] turned out to be 10%.

As to `c1ccc(Cn2c(-c3ccccc3)nc3ccccc32)cc1`, the inhibition at 10 µM in the test with HUVEC [1] is 7%. In addition, in the test with HUVEC [2], the inhibition at 100 µM came to 38%.

On to `c1cc2[nH]c(-c3cscn3)nc2cn1`, for which the inhibition at 10 µM in the test with HUVEC [1] stood at 8%. Further, the inhibition at 100 µM in the test on HUVEC [2] is 0%.

`Clc1ccc2[nH]c(-c3cscn3)nc2c1`: the inhibition at 10 µM in the test on HUVEC [1] stood at 7%. In addition, the inhibition at 100 µM in the test on HUVEC [2] stood at 53%.
